Test results from publication PMC8320611 (Current Research in Toxicology, 2020).

What was measured:
HepG2 cells [1] = assay: Resazurin reduction assay; format: cell-based, human; settings: HepG2, 1 h or 24 h incubation, 0–100 μM, vs negative control 1% DMSO
Procedure, shortened: (§1)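 Cells were seeded at 180,000 per well (HepG2 in RPMI 1640, HT29 in DMEM; 5% FCS, 37 °C, 5% CO2). After 24 h they were exposed to 0.1, 1, 10 or 100 μM test compound for 1 h or 24 h, using DMSO stocks diluted 1:100, in triplicate. Controls were 0.1% SDS and 1% DMSO. Cells were washed and given resazurin for 1 h; fluorescence was read at 544/590 nm. Blank-subtracted values are % of DMSO control, mean ± SD of three experiments.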

[2] = tested on: HT29 clone 19A human colon tumor cells; settings: ref Pool-Zobel et al., 2000, cited from earlier work; for DNA strand breaks (comet assay): 15 min incubation, 100 μM END and ENL
HT29 cells [3] = assay: Comet assay; format: cell-based, human; settings: for Total DNA strand breaks with FPG treatment (%-TI): HT29, 24 h, 10 or 100 μM, FPG treated, two independent experiments; for Background DNA-strand breaks (tail intensity): HT29, 24 h incubation, 10–100 μM, without FPG
Procedure, shortened: (§2)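 Cells at 80–90% confluence, viability >80% by trypan blue (HepG2 in RPMI 1640, HT29 in DMEM; 5% FCS) were exposed 24 h to 10 or 100 μM test compound from DMSO stock diluted 1:1000. Controls were 0.1% DMSO and 10 J/m2 UVC. Slides were lysed overnight at 4 °C, then treated with FPG or buffer. Unwinding was pH 13.5, 20 min; electrophoresis 20 min, 25 V. Mean tail intensity was scored on 2 × 50 cells/slide. Without FPG: three independent experiments; with FPG: two, in duplicate.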

[4] = ref Hu et al., 2007; cited from earlier work
[5] = tested on: human ovary carcinoma cell line ES-2; settings: ES-2, 48 h incubation, at 1 mM; ref Liu et al., 2017; cited from earlier work
HepG2 cells [6] = assay: Comet assay; format: cell-based, human; settings: for Total DNA strand breaks with FPG treatment (%-TI): HepG2, 24 h, 10 or 100 μM, FPG treated, two independent experiments; for Background DNA-strand breaks (tail intensity): HepG2, 24 h incubation, 10–100 μM, without FPG
Procedure, shortened: as §2

[7] = in vitro studies; ref Prasad, 2000; cited from earlier work
HT29 cells [8] = assay: Resazurin reduction assay; format: cell-based, human; settings: HT29, 1 h or 24 h incubation, 0–100 μM, vs negative control 1% DMSO
Procedure, shortened: as §1

[9] = tested on: extracellular vascular endothelial growth factor (VEGF); settings: in vivo, mice with established human breast cancer; ref Dabrosin et al., 2002; cited from earlier work
[10] = tested on: microbiota from human faeces; settings: incubation with microbiota from human faeces for 24 h; ref Heinonen et al., 2001; cited from earlier work
[11] = stated in the introduction, no reference given; cited from earlier work
[12] = tested on: human myelocytic HL-60 leukemia cancer cells; settings: HL-60, incubation with 0.5–40 μM; ref Park et al., 2008; cited from earlier work

Structure (SMILES): OC[C@H](Cc1cccc(O)c1)[C@H](CO)Cc1cccc(O)c1 [END, (2R,3R)-2,3-bis[(3-hydroxyphenyl)methyl]butane-1,4-diol]
- Relative vitality (HepG2 cells [1]): no significant reductions
- DNA strand breaks (comet assay) [2]: no differences to the negative control
- Oxidised pyrimidine DNA bases [2]: reduced
- Total DNA strand breaks with FPG treatment (%-TI) (HT29 cells [3]): No modulation
- Background DNA-strand breaks (tail intensity) (HT29 cells [3]): No significant modulation
- Protection against DNA damage and lipid peroxidation [4]: protect against DNA damage and lipid peroxidation
- Vitality [5]: significant decrease in vitality
- Total DNA strand breaks with FPG treatment (%-TI) (HepG2 cells [6]): No modulation
- Background DNA-strand breaks (tail intensity) (HepG2 cells [6]): No significant modulation
- Levels of reactive oxygen species (antioxidant effect) [7]: reduce the levels of reactive oxygen species
- Relative vitality (HT29 cells [8]): no significant reductions

Structure (SMILES): O=C1OC[C@H](Cc2cccc(O)c2)[C@H]1Cc1cccc(O)c1 [ENL, (3R,4R)-3,4-bis[(3-hydroxyphenyl)methyl]oxolan-2-one]
- Relative vitality (HepG2 cells [1]): no significant reductions
- DNA strand breaks (comet assay) [2]: no differences to the negative control
- Oxidised pyrimidine DNA bases [2]: reduced
- Oxidized purine DNA bases [2]: had such an impact
- Total DNA strand breaks with FPG treatment (%-TI) (HT29 cells [3]): no significant modulation
- Background DNA-strand breaks (tail intensity) (HT29 cells [3]): No significant modulation
- Protection against DNA damage and lipid peroxidation [4]: protect against DNA damage and lipid peroxidation
- Vitality [5]: significant decrease in vitality
- Total DNA strand breaks with FPG treatment (%-TI) (HepG2 cells [6]): no significant modulation
- Background DNA-strand breaks (tail intensity) (HepG2 cells [6]): No significant modulation
- Levels of reactive oxygen species (antioxidant effect) [7]: reduce the levels of reactive oxygen species
- Extracellular VEGF [9]: suppressed
- Relative vitality (HT29 cells [8]): no significant reductions

Structure (SMILES): COc1cc([C@H]2OC[C@H]3[C@@H]2CO[C@@H]3c2ccc(O[C@@H]3O[C@H](CO)[C@@H](O)[C@H](O)[C@H]3O)c(OC)c2)ccc1O[C@@H]1O[C@H](CO)[C@@H](O)[C@H](O)[C@H]1O [Pin-DG, pinoresinol diglycoside]
- Conversion into END and ENL [10]: 55%

Structure (SMILES): COc1cc(C[C@@H](CO)[C@H](CO)Cc2ccc(O)c(OC)c2)ccc1O [Seco, secoisolariciresinol]
- Protection against DNA damage and lipid peroxidation [4]: protect against DNA damage and lipid peroxidation
- Conversion into END and ENL [10]: 72%
- Levels of reactive oxygen species (antioxidant effect) [7]: reduce the levels of reactive oxygen species

Structure (SMILES): COc1cc(C[C@@H](CO[C@@H]2O[C@H](CO)[C@@H](O)[C@H](O)[C@H]2O)[C@H](CO[C@@H]2O[C@H](CO)[C@@H](O)[C@H](O)[C@H]2O)Cc2ccc(O)c(OC)c2)ccc1O [Seco-DG, seco-diglycoside]
- Solubility in water [11]: highly soluble

Structure (SMILES): COc1cc([C@H]2OC[C@H]3[C@@H]2CO[C@@H]3c2cc(OC)c(O)c(OC)c2)cc(OC)c1O [Syr, 4,4′-(1S,3aR,4S,6aR)-Tetrahydro-1H,3H-furo[3,4-c]furan-1,4-diylbis(2,6-dimethoxy-phenol)]
- Relative vitality (HepG2 cells [1]): no significant reductions
- Cell vitality (MTT assay) [12]: significant concentration-dependent decrease
- Relative vitality (HT29 cells [8]): no significant reductions

Structure (SMILES): O=c1c(-c2ccc(O)cc2)coc2cc(O)cc(O)c12 [genistein, reference compound]
- DNA strand breaks (comet assay) [2]: induced highly significant
